Laboratory results from ChEMBL document CHEMBL1687827, “Profiling the Aspergillus fumigatus proteome in response to caspofungin” (2011).
The source made the active and inactive calls. The calls are words filed in the database; no cut-off is given here.

Legend:
Aspergillus fumigatus [1] = assay: Induction of change in extracellular thaumatin domain protein, putative gene expression in drug-susceptible Aspergillus fumigatus KU80 delta-akuB at 0.12 ug/ml after 48 hrs in YPD medium by microarray analysis relative to control; assay type: functional
Outline: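 Mycelia grown in YPD ± 0.12 μg/ml caspofungin (1 × 10⁵ conidia/ml, 37°C, shaking) and harvested at 24 or 48 h. Total RNA extracted, DNase-treated and quality-checked; 2 μg labelled per TIGR SOP M007 and hybridized to whole-genome arrays. Three independent experiments with dye flip (6 replicates); drug vs untreated fold change.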

Aspergillus fumigatus [2] = assay: Induction of change in citrate synthase, eukaryotic protein level in iTRAQ-116 labelled cell wall fraction of drug-susceptible Aspergillus fumigatus KU80 delta-akuB at 0.12 ug/ml after 48 hrs in YPD medium by MS (MS/MS) analysis relative to control; assay type: functional
Outline: (§1)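 Conidia at 1 × 10⁵/ml grown shaking at 37°C in YPD with or without 0.12 μg/ml caspofungin; mycelia filtered at 24 or 48 h. Secreted fraction taken from the filtrate; cell wall/plasma membrane pellet recovered after French-press lysis and a 5,000 × g spin. Proteins trypsin-digested and iTRAQ-labelled, drug vs no-drug channels at each time, then 2D LC-MS/MS. Protein ratio is the median of ratios from uniquely assigned peptides after median normalization.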

Aspergillus fumigatus [3] = assay: Induction of change in cytochrome c oxidase polypeptide vib protein level in iTRAQ-118 labelled cell wall fraction of drug-resistant Aspergillus fumigatus EMFR-S678P at 0.12 ug/ml after 24 hrs in YPD medium by MS (MS/MS) analysis relative to control; assay type: functional, organism-based
Outline: (§2)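 Conidia at 1 × 10⁵/ml were grown at 37°C, shaking at 225 rpm, in YPD with or without 0.12 μg/ml caspofungin for 24 or 48 h. The culture filtrate was kept as the secreted fraction. Mycelia were lysed by French press in HEPES/glycerol/EDTA/PMSF/DTT buffer, and the 5,000 × g pellet was washed to give CW/PM. Proteins were reduced, alkylated and trypsin-digested at 37°C overnight, then iTRAQ-labelled and run by 2D LC-MS/MS. Ratios are the median of unique-peptide ratios, median-normalized, versus the no-drug control.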

Aspergillus fumigatus [4] = assay: Antifungal activity against drug-susceptible Aspergillus fumigatus KU80 delta-akuB assessed as change in hyphal morphology by RPMI medium; assay type: functional; details: read-out: MEC
Outline: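 CLSI M38-A2 broth microdilution, run in triplicate in RPMI or YPD medium as the line specifies. Caspofungin was dissolved in sterile water. The minimum effective concentration (MEC) was the lowest concentration giving a significant change in hyphal morphology visible to the eye.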

Aspergillus fumigatus [5] = assay: Induction of change in alkaline serine protease protein level in iTRAQ114 labelled cell wall fraction of drug-susceptible Aspergillus fumigatus KU80 delta-akuB at 0.12 ug/ml after 24 hrs in YPD medium by MS (MS/MS) analysis relative to control; assay type: functional; outline: as §1
Aspergillus fumigatus [6] = assay: Induction of change in Plasma membrane H-ATPase Pma1 protein level in iTRAQ114 labelled cell wall fraction of drug-resistant Aspergillus fumigatus EMFR-S678P at 0.12 ug/ml after 24 hrs in YPD medium by MS (MS/MS) analysis relative to control; assay type: functional; outline: as §2
Aspergillus fumigatus [7] = assay: Induction of change in thioredoxin TrxA protein level in iTRAQ-118 labelled cell wall fraction of drug-susceptible Aspergillus fumigatus KU80 delta-akuB at 0.12 ug/ml after 24 hrs in YPD medium by MS (MS/MS) analysis relative to control; assay type: functional
Outline: (§3)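 Conidia (1 × 10⁵/ml) grown in YPD, 37°C, 225 rpm, ± 0.12 μg/ml caspofungin; filtrate taken as secreted fraction, French-press lysate 5,000 × g pellet as cell wall/plasma membrane. Trypsin digests 8-plex iTRAQ-labelled (drug-free channels as references), pooled, 2D-chromatography, MS/MS. Median-normalized; protein ratio = median of unique-peptide ratios, log2 normalized.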

Aspergillus fumigatus [8] = assay: Induction of change in cytosolic small ribosomal subunit S15, putative protein level in iTRAQ114 labelled secreted fraction of drug-susceptible Aspergillus fumigatus KU80 delta-akuB at 0.12 ug/ml after 24 hrs in YPD medium by MS (MS/MS) analysis relative to control; assay type: functional; outline: as §1
Aspergillus fumigatus [9] = assay: Induction of change in stearic acid desaturase (SdeA), putative gene expression in drug-susceptible Aspergillus fumigatus KU80 delta-akuB at 0.12 ug/ml after 24 hrs in YPD medium by microarray analysis relative to control; assay type: functional
Outline: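 Mycelia grown from 1 × 10⁵ conidia/ml in YPD at 37°C, 225 rpm, with or without 0.12 μg/ml caspofungin. Total RNA extracted, DNase-treated; 2 μg labelled per TIGR SOP M007 for whole-genome array hybridization. Three independent experiments with dye flip (6 replicates); >2-fold change deemed significant.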

Aspergillus fumigatus [10] = assay: Induction of change in alanine aminotransferase, putative protein level in iTRAQ-116 labelled secreted fraction of drug-resistant Aspergillus fumigatus EMFR-S678P at 0.12 ug/ml after 48 hrs in YPD medium by MS (MS/MS) analysis relative to control; assay type: functional, organism-based; outline: as §2
Aspergillus fumigatus [11] = assay: Induction of change in cytosolic small ribosomal subunit protein S12 protein level in iTRAQ114 labelled secreted fraction of drug-susceptible Aspergillus fumigatus KU80 delta-akuB at 0.12 ug/ml after 24 hrs in YPD medium by MS (MS/MS) analysis relative to control; assay type: functional; outline: as §1
Aspergillus fumigatus [12] = assay: Induction of change in allergen Asp F4 protein level in iTRAQ114 labelled secreted fraction of drug-resistant Aspergillus fumigatus EMFR-S678P at 0.12 ug/ml after 24 hrs in YPD medium by MS (MS/MS) analysis relative to control; assay type: functional, organism-based; outline: as §2
Aspergillus fumigatus [13] = assay: Induction of change in GNAT family acetyltransferase, putative protein level in iTRAQ-116 labelled secreted fraction of drug-resistant Aspergillus fumigatus EMFR-S678P at 0.12 ug/ml after 48 hrs in YPD medium by MS (MS/MS) analysis relative to control; assay type: functional; outline: as §2
Aspergillus fumigatus [14] = assay: Induction of change in isocitrate dehydrogenase Idp1, putative protein level in iTRAQ-118 labelled cell wall fraction of drug-susceptible Aspergillus fumigatus KU80 delta-akuB at 0.12 ug/ml after 24 hrs in YPD medium by MS (MS/MS) analysis relative to control; assay type: functional; outline: as §3
Aspergillus fumigatus [15] = assay: Induction of change in 14-3-3 family protein ArtA, putative protein level in iTRAQ-116 labelled secreted fraction of drug-susceptible Aspergillus fumigatus KU80 delta-akuB at 0.12 ug/ml after 48 hrs in YPD medium by MS (MS/MS) analysis relative to control; assay type: functional; outline: as §1
Aspergillus fumigatus [16] = assay: Induction of change in ribosomal protein L27a protein level in iTRAQ114 labelled cell wall fraction of drug-susceptible Aspergillus fumigatus KU80 delta-akuB at 0.12 ug/ml after 24 hrs in YPD medium by MS (MS/MS) analysis relative to control; assay type: functional
Aspergillus fumigatus [17] = assay: Induction of change in aldehyde dehydrogenase, putative protein level in iTRAQ114 labelled secreted fraction of drug-resistant Aspergillus fumigatus EMFR-S678P at 0.12 ug/ml after 24 hrs in YPD medium by MS (MS/MS) analysis relative to control; assay type: functional; outline: as §2

CC[C@H](C)C[C@H](C)CCCCCCCCC(=O)N[C@H]1C[C@@H](O)[C@@H](NCCN)NC(=O)[C@@H]2[C@@H](O)CCN2C(=O)[C@H]([C@H](O)CCN)NC(=O)[C@H]([C@H](O)[C@@H](O)c2ccc(O)cc2)NC(=O)[C@@H]2C[C@@H](O)CN2C(=O)[C@H]([C@@H](C)O)NC1=O [CASPOFUNGIN]
fold change (FC) (Aspergillus fumigatus [1]): -11.2
fold change (FC) (Aspergillus fumigatus [2]): -1.2
Activity (Aspergillus fumigatus [3]): inactive
minimal effective concentration (Aspergillus fumigatus [4]): 0.25 µg/mL
fold change (FC) (Aspergillus fumigatus [5]): 1.3
fold change (FC) (Aspergillus fumigatus [6]): -1.15
fold change (FC) (Aspergillus fumigatus [7]): -3.2
fold change (FC) (Aspergillus fumigatus [8]): -1
fold change (FC) (Aspergillus fumigatus [9]): -4.6
Activity (Aspergillus fumigatus [10]): inactive
fold change (FC) (Aspergillus fumigatus [11]): 1.5
Activity (Aspergillus fumigatus [12]): inactive
fold change (FC) (Aspergillus fumigatus [13]): -1.07
fold change (FC) (Aspergillus fumigatus [14]): -2.1
fold change (FC) (Aspergillus fumigatus [15]): -2
fold change (FC) (Aspergillus fumigatus [16]): 1.9
fold change (FC) (Aspergillus fumigatus [17]): 1.62
